“Also recorded” adds a separate entry of the source.

The values below come from publication PMC3702173 (Circulation research, 2013).

The subject of one series is non-classical monocytes. Conditions: mouse cremaster muscle in vivo. Summed up: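 Cx3cr1egfp/WT mice, either with intact white cell count or made neutropenic with 1A8 (50µg i.p., 12h before), got TNF (50ng, 12h) intrascrotally. Anti-Ly6C (1µg i.v.) separated subsets, with non-classical monocytes GFP+ only. Cremaster adhesion was quantified by intravital microscopy; n=6.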

The next series concerns classical monocytes. As to the kind of experiment: Classical monocyte accumulation in peritoneum upon stimulation with TNF. It counts as in vivo, mouse. The settings on record: CRAMP-deficient mice, local application of CRAMP, unpublished data.
Series [1] has as its system murine monocytes (ICAM-1 or VCAM-1 binding). It counts as cell-based, mouse. Conditions: PMA 50ng/ml, MCP-1 50ng/ml, CRAMP 1µg/ml; ICAM-1-Fc or VCAM-1-Fc; n=5. Summed up:
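Mouse peripheral leukocytes exposed to PMA (50ng/ml), MCP-1 (50ng/ml) or CRAMP (1µg/ml) with ICAM-1-Fc or VCAM-1-Fc plus anti-Fc antibody; monocyte subsets gated by CD45, CD11b, CD115 and Gr1 staining; ligand binding read by flow cytometry; n=5.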

For series [2], the system named is endothelium (baso-apical transport of CRAMP). It counts as in vivo, mouse. The settings on record: n=4. Summed up:
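Neutropenic Darc−/− mice (1A8, 50µg/mouse i.p., 8h before stimuli) were injected intrascrotally with TNF (50ng, 4h) plus CRAMP (1µg). Fluorescent beads conjugated with anti-CRAMP antibody were then injected, and immobilised luminal beads were counted by intravital microscopy; n=4.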

Series [3] relates to classical monocytes (Ly6C^+). It counts as in vivo, mouse.
Another series concerns HUVEC. As to the kind of experiment: Transendothelial transport. The settings on record: for Effect on transendothelial LL37 transportation: pretreatment of HUVEC with inhibitor or enzyme. It counts as cell-based, human.
Series [4] relates to classical CD14^++CD16^− monocytes. It counts as cell-based, human. Conditions: for Monocyte adhesion to P-selectin/ICAM-1 or P-selectin/VCAM-1: substance coimmobilized, LL37/MCP1 n=8, mLL37 n=3.
The subject of series [5] is activated CD11b and VLA4 (β1- and β2-integrins) on monocytes. As to the kind of experiment: Integrin activation. It counts as cell-based, human. Conditions: LL37 1µg/ml; for Integrin activation on non-classical CD14^+CD16^++ monocytes: MCP-1 50ng/ml, Online Figure V.
For series [6], the system named is endothelial adhesion molecules on HUVEC. The series is described as follows: Expression of endothelial adhesion molecules on HUVEC. It counts as cell-based, human. Conditions: treatment of HUVEC with LL37.
Another series deals with FPR2. The settings on record: ref [6]; cited from earlier work.
For series [7], the system named is human non-classical CD14^+CD16^++ monocytes. It counts as cell-based. The settings on record: LL37 (1µg) deposited 15 min prior to perfusion; TNF-activated HUVEC; n=6. Summed up: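 Human non-classical CD14+CD16++ monocytes perfused in a flow chamber over HUVEC monolayers activated with TNF (20ng, 12h); LL37 (1µg) deposited on the monolayer 15 min before perfusion; adherent cells counted; n=6.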

Series [8] has as its system various T-cells, smooth muscle cells, and epithelial cells. The settings on record: ref [44], [45]; cited from earlier work.
Another series relates to monocytes. Conditions: ref [40]; cited from earlier work.
In a further series the test system is DARC. As to the kind of experiment: Interaction of DARC and LL37. It counts as binding. Conditions: Online Figure IV.
Series [9] relates to P2X7. As to the kind of experiment: Surface plasmon resonance, receptor proteoliposomes on immobilized LL37. It counts as binding. Conditions: LL37 immobilized on CM4 chip; receptor-containing proteoliposomes; not shown.
Another series relates to neutrophils. The settings on record: ref [24]; cited from earlier work.
For series [10], the system named is P2X7. Conditions: LPS-primed monocytes; via P2X7; ref [41]; cited from earlier work.

On to CRAMP, for which the “Adhesion of non-classical monocytes, mouse cremaster” value in the series on non-classical monocytes is “not of non-classical monocytes”. The “Accumulation of classical monocytes into peritoneum” value with classical monocytes was “rescued by local application of CRAMP”. In addition, the “ICAM-1 and VCAM-1 binding to classical monocytes” value (“ICAM-1 and VCAM-1 binding” for short) in series [1] is “increased binding of ICAM-1 or VCAM-1; also recorded: enhances ICAM-1 and VCAM-1 binding to classical monocytes”. For the same compound, the “Transportation of CRAMP across endothelium in Darc^−/− mice” value in [2] (neutropenic Darc^−/− mice, TNF 50ng, 4h, and CRAMP 1µg intrascrotal) was “maintained in Darc^−/− mice”. Further, the “Luminal CRAMP in WT mice” value in series [2] (neutropenic WT mice, TNF 50ng and CRAMP 1µg intrascrotal) was “luminal CRAMP was detected 4h after intrascrotal CRAMP injection”. In addition, the “Adhesion of classical monocytes in Cramp^−/− mice” value in [3] (Cramp^−/− mice, intrascrotal TNF with CRAMP 1µg vs TNF alone, n=5) is on record as “restored the defect in Cramp^−/− mice; also recorded: restores adhesion of classical monocytes”. In addition, the “Adhesion of classical monocytes, overall statement, mouse cremaster” value in [3] (mouse cremaster muscle in vivo) is recorded as “induce adhesion of classical monocytes”. Besides, the “Adhesion of classical monocytes in Fpr1^−/− mice” value in [3] (neutropenic Fpr1^−/− mice, TNF and CRAMP 1µg, n=6) is given as “resulted in increased adhesion in Fpr1^−/− mice”. Also, the “Adhesion of classical monocytes in Fpr2^−/− mice” value in series [3] (neutropenic Fpr2^−/− mice, TNF and CRAMP 1µg, n=6) is “this response was not observed in Fpr2^−/− mice”.

Take `C=C1[C@@H](C)[C@H]2[C@H](Cc3ccccc3)NC(=O)[C@]23OC(=O)/C=C/[C@H](O)CCC[C@@H](C)C/C=C/[C@H]3[C@@H]1O` [cytochalasin B]: in the series with HUVEC (n=6), the “Effect on transendothelial LL37 transportation” value was “abrogated”.

Take `O=C(Nc1ccc([N+](=O)[O-])cc1O)Nc1ccccc1Br` [SB225002]: in the series on HUVEC (n=6), the “Effect on transendothelial LL37 transportation” value is “did not impact on transendothelial LL37 transportation”.

Turning to “MCP1: classical chemokine, CCR2 ligand (CCL2/MCP-1)”, in [1], the “ICAM-1 and VCAM-1 binding” value is given as “increased binding of ICAM-1 or VCAM-1”. Also, the “Monocyte adhesion to P-selectin/ICAM-1 or P-selectin/VCAM-1” value in series [4] is on record as “strongly enhanced monocyte adhesion”. In addition, the “Integrin activation on non-classical CD14^+CD16^++ monocytes” value in series [5] is reported as “not on non-classical CD14^+CD16^++ monocytes”.

Regarding boc-PLPLP, the “Effect on transendothelial LL37 transportation” value in the series with HUVEC (n=6) is “did not impact on transendothelial LL37 transportation”.

Turning to `CCCCC[C@@H](O)[C@H]1C(=O)O[C@H](C)[C@@H](O)/C=C/C=C/C=C/C=C/C=C(\C)[C@@H](O)C[C@H](O)C[C@H](O)C[C@H](O)C[C@H](O)C[C@H](O)C[C@@H]1O` [filipin], the “Effect on transendothelial LL37 transportation” value with HUVEC (n=6) is “clear-cut decreases of LL37 transcytosis”.

Consider `Cc1ccc(C(=O)Nc2ccc(S(=O)(=O)O)c3cc(S(=O)(=O)O)cc(S(=O)(=O)O)c23)cc1NC(=O)c1cccc(NC(=O)Nc2cccc(C(=O)Nc3cc(C(=O)Nc4ccc(S(=O)(=O)O)c5cc(S(=O)(=O)O)cc(S(=O)(=O)O)c45)ccc3C)c2)c1` [suramin], for which the “Effect on transendothelial LL37 transportation” value in the series on HUVEC (n=6) is reported as “did not impact on transendothelial LL37 transportation”.

With `Cc1ccc2c(c1)C1(CCN(CCc3nc(-c4ccccc4)oc3C)CC1)OC(=O)N2` [RS504393, reference compound], the “Effect on MCP1-mediated monocyte adhesion” value in series [4] (RS504393 1µM, P-selectin/ICAM-1 or P-selectin/VCAM-1, n=8) was “blocked”.

In the case of `CCCCOc1ccc(C(=O)NN2C(=O)c3ccccc3NC2c2ccc(O)cc2)cc1` (stereo not shown) [quin-C7, reference compound], in series [5] (quin-C7 1µM, U73122 100nM, classical monocytes, n=4), the “Effect on LL37-induced integrin activation” value is given as “fully abrogated integrin activation induced by LL37”.

On to “LL37: human cathelicidin; linear peptide; FITC-labelled form used in transport experiment”, for which the “Effect on expression of endothelial adhesion molecules” value in [6] is given as “did not impact on expression of endothelial adhesion molecules”. The “Effect of serum on direct chemotactic activity” value in the series with FPR2 is “not affected by serum”. Further, in series [7], the “Adhesion of non-classical monocytes, in vitro flow chamber” value is recorded as “not of non-classical monocytes”. The Apoptosis result in [8] is “promotes apoptosis in various T-cells, smooth muscle cells, and epithelial cells”. Also, in the series on monocytes, the “Production and release of IL8” value was “induces the production and release of IL8 from monocytes”. In addition, in the series on HUVEC (4 °C, n=6), the “Transendothelial LL37 transportation at 4°C” value is “abrogated at 4 °C”. Also, the “Time until LL37 accumulation on HUVEC surface” value with HUVEC (time course, antibody-stained surface-bound LL37) was no less than 2 h. In addition, in the series on DARC, the “Interaction with DARC” value is “could not detect an interaction between DARC and LL37”. Also, the “Binding to P2X7” value with P2X7 [9] is on record as “no interaction with LL37”. Also, the “Monocyte adhesion to P-selectin/ICAM-1 or P-selectin/VCAM-1” value in series [4] is reported as “strongly enhanced monocyte adhesion”. For the same compound, the “Integrin activation on non-classical CD14^+CD16^++ monocytes” value in series [5] is recorded as “not on non-classical CD14^+CD16^++ monocytes”. Moreover, the “Apoptotic cell death in neutrophils” value with neutrophils is listed as “inhibit apoptotic cell death in neutrophils”. Also, the “Processing and release of IL-1 β” value with P2X7 [10] is “induced processing and release of the potent cytokine IL-1 β”.

On to `COc1cc2c(c(OC)c1OC)-c1ccc(OC)c(=O)cc1[C@@H](NC(C)=O)CC2` [colchicine], for which, in the series on HUVEC (n=6), the “Effect on transendothelial LL37 transportation” value was “abrogated”.

`CCCCCCCCCCCCCC(=O)O[C@@H]1[C@@H](C)[C@@]2(O)[C@@H](C=C(CO)C[C@]3(O)C(=O)C(C)=C[C@@H]23)[C@@H]2C(C)(C)[C@]12OC(C)=O` [PMA, phorbol-12-myristate-13-acetate, reference compound]: in [1], the “ICAM-1 and VCAM-1 binding” value is given as “increased binding of ICAM-1 or VCAM-1”.
